Results taken from ChEMBL document CHEMBL4689842, “EUbOPEN Chemogenomics Library wave 1” (2021).
“And” between values parts separate entries of the source, which are not always exact repeats. Equal entries are not always repeated.

Test system: HEK-293T
Experiment: Multiplex assay against HEK293T;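 on Population Tubulin-Different-Phenotype (%): share of the cells with healthy nuclei that show this phenotype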
Type: toxicity, cell-based
Conditions: human
Procedure, shortened: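 Live cells carried four stains from seeding: Hoechst33342, BioTracker Green Microtubule Cytoskeleton Dye, MitoTracker Red and Annexin V Alexa Fluor 680. They were imaged on a CQ1 microscope at 37°C and 5% CO2 after compound addition. Using CellPathfinder machine-learning gating, cells were split into Hoechst high-intensity objects or normal cells, normal cells into healthy, pyknosed or fragmented nuclei, and pyknosed cells into mitotic or apoptotic; tubulin, mitochondrial-mass and membrane-permeability phenotypes are per cents of healthy-nucleus cells.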

[1] = 12 h, 1 µM, compound concentration 1 uM, replicate 1
[2] = 12 h, 1 µM, compound concentration 1 uM, replicate 2
[3] = 12 h, 10 µM, compound concentration 10 uM, replicate 1
[4] = 12 h, 10 µM, compound concentration 10 uM, replicate 2
[5] = 24 h, 1 µM, compound concentration 1 uM, replicate 1
[6] = 24 h, 1 µM, compound concentration 1 uM, replicate 2
[7] = 24 h, 10 µM, compound concentration 10 uM, replicate 1
[8] = 24 h, 10 µM, compound concentration 10 uM, replicate 2
[9] = 48 h, 1 µM, compound concentration 1 uM, replicate 1
[10] = 48 h, 1 µM, compound concentration 1 uM, replicate 2
[11] = 48 h, 10 µM, compound concentration 10 uM, replicate 1
[12] = 48 h, 10 µM, compound concentration 10 uM, replicate 2

Structure (SMILES): C[C@@H](NCCCc1cccc(C(F)(F)F)c1)c1cccc2ccccc12.Cl [CINACALCET HYDROCHLORIDE]
- Population Apoptotic (%) [1]: 48%
- Population Fragmented Nuclei (%) [1]: 4%
- Population Healthy Nuclei (%) [1]: 49%
- Population Hoechst High Intensity Objects (%) [1]: 8%
- Population Membrane Permeable-Phenotype (%) [1]: 2%
- Population Mitochondria Different-Phenotype (%) [1]: 90%
- Population Mitotic Cells (%) [1]: 51%
- Population Normal (%) [1]: 91%
- Population Pyknosed Nuclei (%) [1]: 46%
- Population Tubulin-Different-Phenotype (%) [1]: 72%
- Total Cell Count [1]: 382
- Population Apoptotic (%) [2]: 16%
- Population Fragmented Nuclei (%) [2]: 7%
- Population Healthy Nuclei (%) [2]: 32%
- Population Hoechst High Intensity Objects (%) [2]: 3%
- Population Membrane Permeable-Phenotype (%) [2]: 6%
- Population Mitochondria Different-Phenotype (%) [2]: 51%
- Population Mitotic Cells (%) [2]: 83%
- Population Normal (%) [2]: 96%
- Population Pyknosed Nuclei (%) [2]: 60%
- Population Tubulin-Different-Phenotype (%) [2]: 67%
- Total Cell Count [2]: 158
- Population Apoptotic (%) [3]: 87%
- Population Fragmented Nuclei (%) [3]: 12%
- Population Healthy Nuclei (%) [3]: 13%
- Population Hoechst High Intensity Objects (%) [3]: 19%
- Population Membrane Permeable-Phenotype (%) [3]: 0%
- Population Mitochondria Different-Phenotype (%) [3]: 95%
- Population Mitotic Cells (%) [3]: 12%
- Population Normal (%) [3]: 80%
- Population Pyknosed Nuclei (%) [3]: 74%
- Population Tubulin-Different-Phenotype (%) [3]: 95%
- Total Cell Count [3]: 195
- Population Apoptotic (%) [4]: 80%
- Population Fragmented Nuclei (%) [4]: 3%
- Population Healthy Nuclei (%) [4]: 11%
- Population Hoechst High Intensity Objects (%) [4]: 4%
- Population Mitotic Cells (%) [4]: 19%
- Population Normal (%) [4]: 95%
- Population Pyknosed Nuclei (%) [4]: 84%
- Population Tubulin-Different-Phenotype (%) [4]: 90%
- Total Cell Count [4]: 193
- Population Apoptotic (%) [5]: 40%
- Population Healthy Nuclei (%) [5]: 61%
- Population Hoechst High Intensity Objects (%) [5]: 7%
- Population Membrane Permeable-Phenotype (%) [5]: 1%
- Population Mitochondria Different-Phenotype (%) [5]: 77%
- Population Mitotic Cells (%) [5]: 59%
- Population Normal (%) [5]: 92%
- Population Pyknosed Nuclei (%) [5]: 30%
- Population Tubulin-Different-Phenotype (%) [5]: 63%
- Total Cell Count [5]: 417
- Population Apoptotic (%) [6]: 28%
- Population Fragmented Nuclei (%) [6]: 8%
- Population Healthy Nuclei (%) [6]: 48%
- Population Hoechst High Intensity Objects (%) [6]: 4%
- Population Membrane Permeable-Phenotype (%) [6]: 6%
- Population Mitochondria Different-Phenotype (%) [6]: 47%
- Population Mitotic Cells (%) [6]: 71%
- Population Normal (%) [6]: 95%
- Population Pyknosed Nuclei (%) [6]: 43%
- Population Tubulin-Different-Phenotype (%) [6]: 60%
- Total Cell Count [6]: 201
- Population Apoptotic (%) [7]: 87%
- Population Fragmented Nuclei (%) [7]: 15%
- Population Healthy Nuclei (%) [7]: 15%
- Population Hoechst High Intensity Objects (%) [7]: 19%
- Population Membrane Permeable-Phenotype (%) [7]: 3%
- Population Mitotic Cells (%) [7]: 12%
- Population Normal (%) [7]: 80%
- Population Pyknosed Nuclei (%) [7]: 68%
- Population Tubulin-Different-Phenotype (%) [7]: 96%
- Total Cell Count [7]: 227
- Population Apoptotic (%) [8]: 86%
- Population Fragmented Nuclei (%) [8]: 4%
- Population Healthy Nuclei (%) [8]: 18%
- Population Hoechst High Intensity Objects (%) [8]: 8%
- Population Membrane Permeable-Phenotype (%) [8]: 6%
- Population Mitochondria Different-Phenotype (%) [8]: 100%
- Population Mitotic Cells (%) [8]: 13%
- Population Normal (%) [8]: 91%
- Population Pyknosed Nuclei (%) [8]: 76%
- Population Tubulin-Different-Phenotype (%) [8]: 84%
- Total Cell Count [8]: 198
- Population Apoptotic (%) [9]: 27%
- Population Fragmented Nuclei (%) [9]: 7%
- Population Healthy Nuclei (%) [9]: 79%
- Population Membrane Permeable-Phenotype (%) [9]: 1%
- Population Mitochondria Different-Phenotype (%) [9]: 43%
- Population Mitotic Cells (%) [9]: 72%
- Population Pyknosed Nuclei (%) [9]: 12%
- Population Tubulin-Different-Phenotype (%) [9]: 48%
- Total Cell Count [9]: 730
- Population Apoptotic (%) [10]: 21%
- Population Fragmented Nuclei (%) [10]: 3%
- Population Healthy Nuclei (%) [10]: 74%
- Population Hoechst High Intensity Objects (%) [10]: 5%
- Population Membrane Permeable-Phenotype (%) [10]: 9%
- Population Mitochondria Different-Phenotype (%) [10]: 23%
- Population Mitotic Cells (%) [10]: 78%
- Population Normal (%) [10]: 94%
- Population Pyknosed Nuclei (%) [10]: 22%
- Population Tubulin-Different-Phenotype (%) [10]: 57%
- Total Cell Count [10]: 266
- Population Apoptotic (%) [11]: 90%
- Population Fragmented Nuclei (%) [11]: 24%
- Population Healthy Nuclei (%) [11]: 12%
- Population Hoechst High Intensity Objects (%) [11]: 18%
- Population Membrane Permeable-Phenotype (%) [11]: 0%
- Population Mitochondria Different-Phenotype (%) [11]: 100%
- Population Mitotic Cells (%) [11]: 9%
- Population Normal (%) [11]: 81%
- Population Pyknosed Nuclei (%) [11]: 63%
- Population Tubulin-Different-Phenotype (%) [11]: 86%
- Total Cell Count [11]: 216
- Population Apoptotic (%) [12]: 89%
- Population Fragmented Nuclei (%) [12]: 6%
- Population Healthy Nuclei (%) [12]: 18%
- Population Hoechst High Intensity Objects (%) [12]: 9%
- Population Membrane Permeable-Phenotype (%) [12]: 8%
- Population Mitochondria Different-Phenotype (%) [12]: 94%
- Population Mitotic Cells (%) [12]: 10%
- Population Normal (%) [12]: 90%
- Population Pyknosed Nuclei (%) [12]: 75%
- Population Tubulin-Different-Phenotype (%) [12]: 70%
- Total Cell Count [12]: 203

Structure (SMILES): CC(C)C(=O)Nc1n[nH]c2cc(-c3cccc(NS(=O)(=O)C4CC4)c3)ccc12
- Population Apoptotic (%) [1]: 21%
- Population Fragmented Nuclei (%) [1]: 16% and 10%
- Population Healthy Nuclei (%) [1]: 61% and 63%
- Population Hoechst High Intensity Objects (%) [1]: 10% and 14%
- Population Membrane Permeable-Phenotype (%) [1]: 4%
- Population Mitochondria Different-Phenotype (%) [1]: 4% and 6%
- Population Mitotic Cells (%) [1]: 78%
- Population Normal (%) [1]: 89% and 85%
- Population Pyknosed Nuclei (%) [1]: 22% and 25%
- Population Tubulin-Different-Phenotype (%) [1]: 1% and 4%
- Total Cell Count [1]: 541 and 686
- Population Apoptotic (%) [2]: 12% and 8%
- Population Fragmented Nuclei (%) [2]: 4% and 6%
- Population Healthy Nuclei (%) [2]: 85% and 89%
- Population Hoechst High Intensity Objects (%) [2]: 3% and 1%
- Population Membrane Permeable-Phenotype (%) [2]: 1%
- Population Mitochondria Different-Phenotype (%) [2]: 13% and 7%
- Population Mitotic Cells (%) [2]: 87% and 91%
- Population Normal (%) [2]: 96% and 98%
- Population Pyknosed Nuclei (%) [2]: 9% and 4%
- Population Tubulin-Different-Phenotype (%) [2]: 7%
- Total Cell Count [2]: 1247 and 1614
- Population Apoptotic (%) [5]: 14% and 20%
- Population Fragmented Nuclei (%) [5]: 11%
- Population Healthy Nuclei (%) [5]: 80% and 75%
- Population Hoechst High Intensity Objects (%) [5]: 6% and 10%
- Population Membrane Permeable-Phenotype (%) [5]: 8% and 6%
- Population Mitochondria Different-Phenotype (%) [5]: 3% and 5%
- Population Mitotic Cells (%) [5]: 85% and 79%
- Population Normal (%) [5]: 93% and 89%
- Population Pyknosed Nuclei (%) [5]: 8% and 13%
- Population Tubulin-Different-Phenotype (%) [5]: 4% and 8%
- Total Cell Count [5]: 620 and 701
- Population Apoptotic (%) [6]: 4% and 12%
- Population Fragmented Nuclei (%) [6]: 22% and 8%
- Population Healthy Nuclei (%) [6]: 76% and 86%
- Population Hoechst High Intensity Objects (%) [6]: 3% and 4%
- Population Membrane Permeable-Phenotype (%) [6]: 5% and 2%
- Population Mitochondria Different-Phenotype (%) [6]: 1% and 6%
- Population Mitotic Cells (%) [6]: 95% and 87%
- Population Normal (%) [6]: 96% and 95%
- Population Tubulin-Different-Phenotype (%) [6]: 15%
- Total Cell Count [6]: 2835 and 1472
